Experimental findings from PubChem BioAssay are described below.

Calls of active or inactive are those of the source.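 Rule for the calls, unless noted: active = viability at or under a set limit in both replicates, limit being median viability minus 3 SD (cut at about 48% in these data, passing the limit was not always enough); inconclusive = at or under the limit in just one replicate; inactive = at or above the limit in both replicates.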

Assay [1] can be described thus: reducers of endogenous Her2 protein level, primary screen, SKBR3 breast tumor cells, AlphaScreen, ATP viability (AID 461;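 active = Her2 level under about 52% in both replicate screens, with viability over 70% of control, limit read from the data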;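 for Her2 level: lower value means less Her2 protein in the cells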;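 for viability: percent of carrier control wells set as 100% viability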). The settings on record: 18-24 h, measured here: SKBR3 viability, ATP luminescence, at 10 µM.
In assay [2] the target is Receptor tyrosine-protein kinase erbB-2 (Homo sapiens) (UniProt P04626). Described as above. The settings on record: 18-24 h, at 10 µM, stronger effect = lower value.
Chain of Receptor tyrosine-protein kinase erbB-2 (Homo sapiens) (P04626 whole entry, looked up): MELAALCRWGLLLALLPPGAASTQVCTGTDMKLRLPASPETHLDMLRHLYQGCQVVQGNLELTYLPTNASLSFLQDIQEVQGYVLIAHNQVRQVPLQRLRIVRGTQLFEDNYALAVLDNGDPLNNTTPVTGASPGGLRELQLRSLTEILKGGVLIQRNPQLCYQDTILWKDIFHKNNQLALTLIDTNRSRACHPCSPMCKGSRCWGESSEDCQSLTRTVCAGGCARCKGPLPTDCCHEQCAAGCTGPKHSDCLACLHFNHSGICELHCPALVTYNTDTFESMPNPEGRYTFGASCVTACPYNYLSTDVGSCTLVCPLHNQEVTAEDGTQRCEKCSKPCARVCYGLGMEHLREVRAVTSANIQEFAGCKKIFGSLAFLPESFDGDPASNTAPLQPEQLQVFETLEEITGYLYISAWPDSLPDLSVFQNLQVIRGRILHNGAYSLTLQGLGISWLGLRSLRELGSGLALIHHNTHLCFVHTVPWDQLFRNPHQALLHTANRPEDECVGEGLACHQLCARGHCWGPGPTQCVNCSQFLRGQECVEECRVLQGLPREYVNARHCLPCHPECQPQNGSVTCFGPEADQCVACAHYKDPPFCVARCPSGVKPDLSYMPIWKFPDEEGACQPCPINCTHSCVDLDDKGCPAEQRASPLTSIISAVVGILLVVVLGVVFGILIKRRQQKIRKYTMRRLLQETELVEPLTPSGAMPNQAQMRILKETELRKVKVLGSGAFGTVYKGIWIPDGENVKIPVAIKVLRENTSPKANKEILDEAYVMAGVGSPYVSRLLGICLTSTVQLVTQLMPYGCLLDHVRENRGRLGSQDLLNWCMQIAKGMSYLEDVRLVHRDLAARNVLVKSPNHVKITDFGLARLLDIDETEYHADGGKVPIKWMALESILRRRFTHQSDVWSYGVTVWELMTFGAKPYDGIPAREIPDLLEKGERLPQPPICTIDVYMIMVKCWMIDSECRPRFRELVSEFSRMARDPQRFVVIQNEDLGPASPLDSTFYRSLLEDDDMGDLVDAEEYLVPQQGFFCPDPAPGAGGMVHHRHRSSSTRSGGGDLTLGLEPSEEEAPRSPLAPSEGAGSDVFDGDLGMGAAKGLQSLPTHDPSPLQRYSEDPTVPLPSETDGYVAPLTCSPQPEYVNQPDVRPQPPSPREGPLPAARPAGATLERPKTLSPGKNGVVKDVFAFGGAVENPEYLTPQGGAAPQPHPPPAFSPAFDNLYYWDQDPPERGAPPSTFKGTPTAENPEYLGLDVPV
Assay [3] is described as follows: SK-BR-3 cell growth inhibitors, pilot screen, 24 h, human (AID 572;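 active = viability at or below 10% of carrier control in both of two separate runs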;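 note: compound exposure lasted between 18 and 24 h rather than exactly 24 h; 100% = carrier-treated control wells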). The settings on record: SK-BR-3 viability, CellTiter-Glo luminescence, at 10 µM, stronger effect = lower value.
Assay [4] can be described thus: HUVEC growth inhibition – cell-based, human, primary screen (AID 575;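 active = viability at or below 30% in both replicate assays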;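 note: 100% = median of untreated cell wells with 0.1% DMSO on each plate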). Particulars: HUVEC proliferation, CellTiter-Glo luminescence, 72 h; at 10 µM; stronger effect = lower value. The gist of the method: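 Assay system: Primary human umbilical vein endothelial cells | Quantity: 1250 cells per well | Medium: Supplemented EBM, 2% fetal bovine serum | Detection: CellTiter-Glo luminescence measuring cellular ATP | Read-out: % viability vs DMSO wells | Plate: Collagen-coated 384-well format | Times: 72 h exposure, 37 °C, 5% CO2, 30 min RT equilibration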

A short description of assay [5]: growth inhibitors of H69AR lung tumor, primary screen, human, duplicate replicates (AID 580).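 Note: 100% = mean luminescence of untreated wells and 0% = no signal.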 Particulars: H69AR lung tumor cells viability, ATP luminescence, 72 h; at 10 µM; stronger effect = lower value.
A short description of assay [6]: reversal of MRP1-mediated doxorubicin resistance, pilot screen, H69AR cells, doxorubicin co-treatment (AID 601;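 active = viability loss from added drug above about 55%, and viability with drug at most 40%, in both replicates, limit read from the data, passing the limit was not always enough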). Particulars: CellTiter-Glo, 72 h, at 10 µM; for differential viability (reversal): stronger effect = higher value.
A short description of assay [7]: 384-well plate pilot, post-Golgi transport modulator project, inhibition of yeast transport mutant growth (AID 636; in the data active = inhibition above about 31%). Particulars: absorbance 615 nm, about 18 h, stronger effect = higher value.
Assay [8] can be described thus: growth suppression of yeast trafficking mutant, preliminary HTS, modulators of trafficking downstream of Golgi apparatus project, 1536-format plate, OD 615 nm (AID 637; in the data active = inhibition above about 30%). The settings on record: yeast transport mutant growth, absorbance 615 nm, 18 h; stronger effect = higher value.
[9] abbreviates: H69AR cells + 2 uM doxorubicin, measured here: viability with 2 uM doxorubicin, stronger effect = lower value.
[10] abbreviates: H69AR cells, compound alone cytotoxicity.

Regarding `CCCS(=O)(=O)N1CCN(C(=O)c2cccs2)CC1`, the viability in assay [1] was 99.5%; in assay [3], 99.5% (inactive); in assay [4], 110% (inactive); in assay [5] it was 99.9% (inactive); in assay [6] (setting [9]) it was 101%; in assay [6] (setting [10]), 99.9%. Moreover, the Her2 level in assay [2] is 99.5% (inactive). The differential viability (reversal) in assay [6] (H69AR cells + 2 uM doxorubicin) was -0.9% (inactive). The inhibition is -1.07% (inactive) in assay [7] and 2.95% (inactive) in assay [8].

For the compound `c1ccc(-c2nnc(OCCN3CCOCC3)c3ccccc23)cc1`, the viability in assay [1] is 112%; in assay [3] it was 112% (inactive); in assay [4], 87.3% (inactive); in assay [5], 84.2% (inactive); in assay [6] (setting [9]) it was 89.9%; in assay [6] (setting [10]), 84.2%. In addition, the Her2 level in assay [2] is 118% (inactive). In assay [6] (H69AR cells + 2 uM doxorubicin), the differential viability (reversal) is -5.76% (inactive). Further, the inhibition in assay [7] is -4.08% (inactive); in assay [8], 2.62% (inactive).

Regarding `CSC1=C(C#N)C(c2ccc(Cl)cc2)C2=C(CC(C)(C)CC2=O)N1` (stereo not given), the viability in assay [1] is 102%; in assay [3], 102% (inactive); in assay [4], 72.1% (inactive); in assay [5], 66% (inactive); in assay [6] (setting [9]), 33.6%; in assay [6] (setting [10]), 66%. For the same compound, in assay [2], the Her2 level is 95% (inactive). Besides, in assay [6] (H69AR cells + 2 uM doxorubicin), the differential viability (reversal) is 32.4% (inactive). The inhibition in assay [7] is -3.92% (inactive); in assay [8], -1.48% (inactive).

As for `Cc1cc(=O)n(C)c(=O)n1CCCCCN1CCCC1`, the viability in assay [1] was 96.5%; in assay [3], 96.5% (inactive); in assay [4], 100% (inactive); in assay [5], 99.8% (inactive); in assay [6] (setting [9]) it was 85.2%; in assay [6] (setting [10]) it was 99.8%. For the same compound, the Her2 level in assay [2] is 80% (inactive). Moreover, the differential viability (reversal) in assay [6] (H69AR cells + 2 uM doxorubicin) was 14.7% (inactive). Also, the inhibition is -1.2% (inactive) in assay [7] and 0.48% (inactive) in assay [8].

As to `O=C(c1ccco1)N1CCN(/C(=N/S(=O)(=O)c2cccs2)c2ccccc2Cl)CC1`, the viability in assay [1] was 77%; in assay [3] it was 77% (inactive); in assay [4], 88.7% (inactive); in assay [5], 93.1% (inactive); in assay [6] (setting [9]), 92.3%; in assay [6] (setting [10]), 93.1%. For the same compound, the Her2 level in assay [2] was 81% (inactive). Moreover, the differential viability (reversal) in assay [6] (H69AR cells + 2 uM doxorubicin) was 0.85% (inactive). For the same compound, the figures for the inhibition in assay [7] and in assay [8] were -4.73% (inactive) and -3.77% (inactive), respectively.

With `CN(Cc1ccccc1)C(=O)c1ccc2c(c1)OCO2`, the viability in assay [1] was 101%; in assay [3] it was 101% (inactive); in assay [4], 88.2% (inactive); in assay [5] it was 108% (inactive); in assay [6] (setting [9]), 90.3%; in assay [6] (setting [10]) it was 108%. Also, the Her2 level in assay [2] is 97% (inactive). The differential viability (reversal) in assay [6] (H69AR cells + 2 uM doxorubicin) is 17.7% (inactive). Further, the inhibition was -2.53% (inactive) in assay [7] and 4.43% (inactive) in assay [8].

Turning to `CCOC(=O)C(NC(=O)c1ccccc1)(Nc1cc(C)on1)C(F)(F)F` (stereo not given), the viability in assay [1] was 106%; in assay [3], 106% (inactive); in assay [4], 101% (inactive); in assay [5], 97.7% (inactive); in assay [6] (setting [9]), 86.6%; in assay [6] (setting [10]), 97.7%. Also, in assay [2], the Her2 level was 90.5% (inactive). Besides, the differential viability (reversal) in assay [6] (H69AR cells + 2 uM doxorubicin) is 11.1% (inactive). Moreover, the inhibition in assay [7] was -0.93% (inactive); in assay [8] it was -1.61% (inactive).

For the compound `CCCCn1cnc2c(cnn2-c2ccc(Cl)cc2)c1=O`, the viability in assay [1] is 94.5%; in assay [3] it was 94.5% (inactive); in assay [4] it was 99.4% (inactive); in assay [5], 86.1% (inactive); in assay [6] (setting [9]), 87.9%; in assay [6] (setting [10]), 86.1%. The Her2 level in assay [2] was 87% (inactive). The differential viability (reversal) in assay [6] (H69AR cells + 2 uM doxorubicin) was -1.77% (inactive). Further, the inhibition in assay [7] was -3.55% (inactive); in assay [8], 2.91% (inactive).

On to `COc1ccccc1C(=O)N1CCNC(=O)C1CC(=O)Nc1ccc(Cl)cc1` (stereo not given), for which the viability in assay [1] was 97.5%; in assay [3] it was 97.5% (inactive); in assay [4], 99.6% (inactive); in assay [5] it was 95.5% (inactive); in assay [6] (setting [9]), 98.3%; in assay [6] (setting [10]), 95.5%. Further, the Her2 level in assay [2] was 89.5% (inactive). Also, the differential viability (reversal) in assay [6] (H69AR cells + 2 uM doxorubicin) was -2.83% (inactive). Also, the figures for the inhibition in assay [7] and in assay [8] were 1.71% (inactive) and -2.74% (inactive), respectively.

Regarding `CCOC(=O)c1ccc(NC(=O)CCc2c(C)nc3ncnn3c2C)cc1`, the viability in assay [1] is 88%; in assay [3], 88% (inactive); in assay [4] it was 107% (inactive); in assay [5], 92.7% (inactive); in assay [6] (setting [9]), 102%; in assay [6] (setting [10]) it was 92.7%. Also, the Her2 level in assay [2] is 95.5% (inactive). Besides, in assay [6] (H69AR cells + 2 uM doxorubicin), the differential viability (reversal) is -9.71% (inactive). For the same compound, the values for the inhibition in assay [7] and in assay [8] were 1.37% (inactive) and -5.56% (inactive), respectively.

For the compound `Cn1cc(CC(=O)Nc2cccc(C#N)c2)c2ccccc21`, the viability in assay [1] was 101%; in assay [3] it was 101% (inactive); in assay [4], 97.7% (inactive); in assay [5], 104% (inactive); in assay [6] (setting [9]), 91.7%; in assay [6] (setting [10]) it was 104%. In addition, in assay [2], the Her2 level is 87.5% (inactive). Also, the differential viability (reversal) in assay [6] (H69AR cells + 2 uM doxorubicin) was 12.6% (inactive). In addition, the inhibition in assay [7] is -4.61% (inactive); in assay [8], -2.22% (inactive).

Take `O=C(O)C1CC=CCC1C(=O)NCc1ccccc1` (stereo not given): the viability in assay [1] was 106%; in assay [3], 106% (inactive); in assay [4] it was 91.1% (inactive); in assay [5], 92.2% (inactive); in assay [6] (setting [9]) it was 96%; in assay [6] (setting [10]), 92.2%. Moreover, the Her2 level in assay [2] is 87% (inactive). Further, the differential viability (reversal) in assay [6] (H69AR cells + 2 uM doxorubicin) was -3.77% (inactive). Moreover, the results for the inhibition in assay [7] and in assay [8] were -4.4% (inactive) and -2.38% (inactive), respectively.

In the case of `O=C(c1cccn2c(=O)c3cc(Cl)ccc3nc12)N1CCOCC1`, the viability in assay [1] was 95.5%; in assay [3] it was 95.5% (inactive); in assay [4], 98% (inactive); in assay [5], 116% (inactive); in assay [6] (setting [9]) it was 96%; in assay [6] (setting [10]), 116%. Also, in assay [2], the Her2 level was 104% (inactive). Further, the differential viability (reversal) in assay [6] (H69AR cells + 2 uM doxorubicin) was 20.2% (inactive). Also, the inhibition in assay [7] is -3.2% (inactive); in assay [8], -5.32% (inactive).

Consider `O=C(Nc1ccccc1N1CCCCC1)c1ncoc1-c1ccc(F)cc1`, for which the viability was 115% in assay [1]; 115% (inactive) in assay [3]; 78.1% (inactive) in assay [4]; 84.6% (inactive) in assay [5]; 85.8% in assay [6] (setting [9]); 84.6% in assay [6] (setting [10]). The Her2 level in assay [2] is 109% (inactive). Moreover, in assay [6] (H69AR cells + 2 uM doxorubicin), the differential viability (reversal) is -1.2% (inactive). The inhibition is -3.47% (inactive) in assay [7] and -2.86% (inactive) in assay [8].

Turning to `COc1ccc(-c2cc3n(n2)CCc2nc4ccccc4n2-3)cc1`, the viability in assay [1] is 95.5%; in assay [3], 95.5% (inactive); in assay [4], 87% (inactive); in assay [5], 93.3% (inactive); in assay [6] (setting [9]), 86.7%; in assay [6] (setting [10]), 93.3%. In addition, in assay [2], the Her2 level is 70% (inactive). For the same compound, the differential viability (reversal) in assay [6] (H69AR cells + 2 uM doxorubicin) was 6.67% (inactive). In addition, the results for the inhibition in assay [7] and in assay [8] were -5.2% (inactive) and 0.48% (inactive), respectively.
